# According to ChEMBL document CHEMBL5661984, “Allosteric ligands for the pharmacologically dark receptors GPR68 and GPR65” (Nature, 2015):
# The source made the active and inactive calls. The calls are words filed in the database; no cut-off is given here.
# Key:
# [1] = target: T1, G-protein coupled receptor 68 (Homo sapiens, UniProt Q15743); assay: Binding affinity to GPR68 expressed in human HEK293T cells assessed as cAMP production in presence of H+ proton by Split-luciferase based luminescence counter analysis; assay type: cell-based; conditions: filed as positive allosteric modulator
# T1 sequence (Q15743 whole entry): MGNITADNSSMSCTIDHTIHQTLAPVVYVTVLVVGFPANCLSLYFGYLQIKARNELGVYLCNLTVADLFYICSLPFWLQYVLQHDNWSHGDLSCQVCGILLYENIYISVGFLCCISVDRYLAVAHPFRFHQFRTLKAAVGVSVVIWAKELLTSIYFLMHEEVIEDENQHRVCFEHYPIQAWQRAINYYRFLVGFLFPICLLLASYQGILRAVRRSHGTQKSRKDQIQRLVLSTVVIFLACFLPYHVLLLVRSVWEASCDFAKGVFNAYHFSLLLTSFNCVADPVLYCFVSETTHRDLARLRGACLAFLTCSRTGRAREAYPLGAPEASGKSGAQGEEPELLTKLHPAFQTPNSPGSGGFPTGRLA
# Outline: (§1)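 Proton concentration-response of GPR68 (wild type or E160A/K/Q, R189L/M, H269F mutants) in transiently transfected HEK293-T cells. Read-out: GloSensor cAMP, with luciferin loading 90 min at 37°C at pH 8.4. Run with and without increasing modulator concentrations; 20 min at room temperature before luminescence. Proton KA fixed to the proton EC50 without modulator. KB, τA, α, β fitted globally with an operational allosteric model. n=4.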
# [2] = target: C-X-C chemokine receptor type 4 (Homo sapiens) (UniProt P61073); assay: Agonist activity against CXCR4 receptor (unknown origin) transfected in human HEK293T cells at 10 uM incubated for 15 mins in presence of CXCL12 by luminescence counter analysis; assay type: functional, cell-based
# Sequence of C-X-C chemokine receptor type 4 (Homo sapiens) (P61073 whole entry): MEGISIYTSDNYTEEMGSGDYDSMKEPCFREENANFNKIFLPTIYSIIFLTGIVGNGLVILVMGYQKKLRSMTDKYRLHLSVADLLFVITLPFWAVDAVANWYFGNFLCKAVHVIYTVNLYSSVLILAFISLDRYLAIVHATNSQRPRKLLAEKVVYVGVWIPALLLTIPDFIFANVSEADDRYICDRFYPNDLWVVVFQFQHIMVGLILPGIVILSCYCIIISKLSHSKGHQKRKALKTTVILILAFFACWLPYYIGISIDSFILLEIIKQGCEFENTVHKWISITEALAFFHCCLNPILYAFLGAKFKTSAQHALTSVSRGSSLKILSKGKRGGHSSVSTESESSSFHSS
# Outline: (§2)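 HEK293-T cells transiently transfected with CXCR4 and the GloSensor cAMP reporter, plated in DMEM with 1% dialyzed FBS. Test compound at 10 μM in 20 mM HEPES/HBSS, pH 7.4, 15 min at room temperature. Agonist mode: luciferin (4 mM final) plus 200 nM isoproterenol added, 20 min. Antagonist mode: compound 10 min, then reference agonist at EC80 for 10 min, then luciferin/isoproterenol. Luminescence read. CXCL12 (1 or 3 μM) is the agonist control and AMD3100 (10 μM) the antagonist control. n=2.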
# [3] = target: C-X-C chemokine receptor type 4 (Homo sapiens) (UniProt P61073); assay: Antagonist activity against CXCR4 receptor (unknown origin) transfected in human HEK293T cells at 10 uM incubated for 15 mins in presence of AMD3100 by luminescence counter analysis; assay type: functional, cell-based; outline: as §2
# [4] = target: T1, G-protein coupled receptor 68; assay: Positive allosteric modulator activity at GPR68 expressed in human HEK293T cells assessed as cAMP production in presence of H+ proton by Split-luciferase based luminescence counter analysis (reference value: 26.4 to 43.8 %); assay type: functional, cell-based; outline: as §1
# [5] = target: T1, G-protein coupled receptor 68; assay: Positive allosteric modulator activity at GPR68 expressed in human HEK293T cells assessed as cAMP production in presence of H+ proton by Split-luciferase based luminescence counter analysis (reference value: 6.53 to 6.72); assay type: functional, cell-based
# [6] = target: T2, G-protein coupled receptor 65 (Homo sapiens, UniProt Q8IYL9); assay: Agonist activity against GPR65 (unknown origin) transfected in human HEK293T cells on pH 6.80 to 7.40 at 30 uM incubated for 15 mins by luminescence counter analysis; assay type: functional, cell-based
# T2 sequence (Q8IYL9 whole entry): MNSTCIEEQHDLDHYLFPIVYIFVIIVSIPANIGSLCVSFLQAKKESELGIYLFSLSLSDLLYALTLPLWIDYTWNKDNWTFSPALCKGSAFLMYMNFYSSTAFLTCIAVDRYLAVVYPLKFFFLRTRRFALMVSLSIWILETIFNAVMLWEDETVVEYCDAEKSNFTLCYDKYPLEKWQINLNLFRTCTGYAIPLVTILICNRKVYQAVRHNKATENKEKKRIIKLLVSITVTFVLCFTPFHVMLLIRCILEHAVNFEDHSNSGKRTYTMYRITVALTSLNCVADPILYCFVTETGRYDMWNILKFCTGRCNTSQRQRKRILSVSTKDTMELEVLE
# [7] = target: T2, G-protein coupled receptor 65; assay: Antagonist activity against GPR65 (unknown origin) transfected in human HEK293T cells incubated for 15 mins by luminescence counter analysis; assay type: functional, cell-based; conditions: for Activity: filed as antagonist
# Outline: (§3)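 GloSensor split-luciferase cAMP assay. HEK293-T cells transiently co-transfected with GPR65 (wild type or the D153A, R187L, F242A or Y272A mutant) and GloSensor 7A reporter. Cells plated in DMEM with 1% dialyzed FBS for at least 6 h, then loaded with luciferin (4 mM, in drug buffer pH 8.4) for 90 min at 37°C. Compounds added at set pH in HBSS with 10 mM HEPES/10 mM MES, with TAPS for higher pH. Luminescence read after about 20 min at room temperature. Data normalized to buffer basal and fitted to a 4-parameter logistic.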
# HEK293T [8] = assay: Antagonist activity against GPR65 R187L mutant (unknown origin) transfected in human HEK293T cells incubated for 15 mins by luminescence counter analysis; assay type: cell-based; conditions: filed as antagonist; outline: as §3
# HEK293T [9] = assay: Antagonist activity against GPR65 F242A mutant (unknown origin) transfected in human HEK293T cells incubated for 15 mins by luminescence counter analysis; assay type: cell-based; conditions: filed as antagonist; outline: as §3
# HEK293T [10] = assay: Antagonist activity against GPR65 Y272A mutant (unknown origin) transfected in human HEK293T cells incubated for 15 mins by luminescence counter analysis; assay type: cell-based; conditions: filed as antagonist; outline: as §3
# [11] = Antagonist activity against GPR65 D153A mutant (unknown origin) transfected in human HEK293T cells incubated for 15 mins by luminescence counter analysis; assay type: cell-based; conditions: HEK-293T, 0.25 h; outline: as §3
# [12] = target: T2, G-protein coupled receptor 65; assay: Antagonist activity against GPR65 (unknown origin) transfected in human HEK293T cells incubated for 15 mins by luminescence counter analysis relative to control; assay type: functional, cell-based; outline: as §3
# [13] = Antagonist activity against GPR65 D153A mutant (unknown origin) transfected in human HEK293T cells incubated for 15 mins by luminescence counter analysis relative to control; conditions: HEK-293T, 0.25 h, condition central nervous system disease; outline: as §3
# [14] = target: T1, G-protein coupled receptor 68; assay: Positive allosteric modulator activity at GPR68 expressed in human HEK293T cells assessed as proton-mediated calcium release at 10 uM incubated for 10 mins by Fluo-4 Direct calcium dye based FLIPR assay (reference value: 1.30 %); assay type: functional, cell-based
# [15] = Positive allosteric modulator activity at GPR68 E160K mutant transfected in human HEK293T cells assessed as proton-mediated calcium release at 10 uM incubated for 10 mins by Fluo-4 Direct calcium dye based FLIPR assay (reference value: 1.38 +/- 0.01 %); conditions: HEK-293T, condition central nervous system disease
# [16] = Positive allosteric modulator activity at GPR68 E160Q mutant transfected in human HEK293T cells assessed as proton-mediated calcium release at 10 uM incubated for 10 mins by Fluo-4 Direct calcium dye based FLIPR assay (reference value: 1.25 +/- 0.01 %); conditions: HEK-293T, condition central nervous system disease
# [17] = Positive allosteric modulator activity at GPR68 R189L mutant transfected in human HEK293T cells assessed as proton-mediated calcium release at 10 uM incubated for 10 mins by Fluo-4 Direct calcium dye based FLIPR assay (reference value: 1.42 +/- 0.01 %); conditions: HEK-293T, condition central nervous system disease
# [18] = Positive allosteric modulator activity at GPR68 R189M mutant transfected in human HEK293T cells assessed as proton-mediated calcium release at 10 uM incubated for 10 mins by Fluo-4 Direct calcium dye based FLIPR assay (reference value: 1.43 +/- 0.01 %); conditions: HEK-293T, condition central nervous system disease
# [19] = Positive allosteric modulator activity at GPR68 H269F mutant transfected in human HEK293T cells assessed as proton-mediated calcium release at 10 uM incubated for 10 mins by Fluo-4 Direct calcium dye based FLIPR assay (reference value: 1.57 +/- 0.01 %); conditions: HEK-293T, condition central nervous system disease
# [20] = Positive allosteric modulator activity at GPR68 E160K mutant transfected in human HEK293T cells assessed as proton-mediated calcium release at 10 uM incubated for 10 mins by Fluo-4 Direct calcium dye based FLIPR assay (reference value: 6.79 +/- 0.02); assay type: cell-based; conditions: HEK-293T
# [21] = Positive allosteric modulator activity at GPR68 E160Q mutant transfected in human HEK293T cells assessed as proton-mediated calcium release at 10 uM incubated for 10 mins by Fluo-4 Direct calcium dye based FLIPR assay (reference value: 6.86 +/- 0.04); assay type: cell-based; conditions: HEK-293T
# [22] = Positive allosteric modulator activity at GPR68 R189L mutant transfected in human HEK293T cells assessed as proton-mediated calcium release at 10 uM incubated for 10 mins by Fluo-4 Direct calcium dye based FLIPR assay (reference value: 6.85 +/- 0.02); assay type: cell-based; conditions: HEK-293T
# [23] = Positive allosteric modulator activity at GPR68 R189M mutant transfected in human HEK293T cells assessed as proton-mediated calcium release at 10 uM incubated for 10 mins by Fluo-4 Direct calcium dye based FLIPR assay (reference value: 6.77 +/- 0.01); assay type: cell-based; conditions: HEK-293T
# [24] = Positive allosteric modulator activity at GPR68 H269F mutant transfected in human HEK293T cells assessed as proton-mediated calcium release at 10 uM incubated for 10 mins by Fluo-4 Direct calcium dye based FLIPR assay (reference value: 6.44 +/- 0.02); assay type: cell-based; conditions: HEK-293T
# [25] = filed as positive allosteric modulator
compound,measurement,setting,value
COc1ccc(-c2nc(N)nc(NCc3ccccc3)n2)c(CO)c1,pKb,[1],4.43
O=C1CN=C(c2ccccc2)c2cc(Cl)ccc2N1,Activity,[2],inactive
same,Activity,[3],inactive
Nc1nc(NCc2ccccc2)nc(-c2ccc(F)c(F)c2)n1,Emax,[4]; [25],68.8%
same,EC50,[5],91.2 nM
same,pKb,[1],5.69
O=C1N[C@H](c2ccccc2[N+](=O)[O-])c2c(-c3ccccc3)n[nH]c21,Emax,[4]; [25],50.8%
same,EC50,[5],186 nM
same,pKb,[1],5.48
COc1ccc(-c2csc(NC(=O)CSc3nc[nH]n3)n2)cc1OC,Activity,[6],inactive
same,EC50,[7],501 nM
same,Activity,HEK293T [8],Active
same,Activity,HEK293T [9],Active
same,Activity,HEK293T [10],Active
same,EC50,[11],6310 nM
same,Emax,[12],2.2%
same,Emax,[13],1.5%
Cc1ccc(-c2nc(N)nc(NCc3ccccc3)n2)c2cccnc12,Emax,[4],31%
same,EC50,[5],95.5 nM
same,pKb,[1],4.92
Nc1nc(NCc2cccc(F)c2)nc(-c2cc(F)c(F)cc2N)n1,pKb,[1],4.66
Nc1nc(NCc2ccccc2)nc(-c2cc(F)cc(F)c2)n1,Emax,[14],1.24%
same,Emax at 10 µM,[15],1.38%
same,Emax at 10 µM,[16],1.11%
same,Emax at 10 µM,[17],1.49%
same,Emax at 10 µM,[18],1.41%
same,Emax at 10 µM,[19],1.63%
same,EC50,[20],141 nM
same,EC50,[21],102 nM
same,EC50,[22],105 nM
same,EC50,[23],141 nM
same,EC50,[24],324 nM
same,Emax,[4]; [25],70.7%
same,EC50,[5],110 nM
O=C1CCc2cc(-c3csc(NC(=O)c4ccc(-c5ccccc5F)o4)n3)ccc2N1,Activity,[7],Active
Nc1nc(NCc2cc[nH]n2)nc(-c2ccccc2CO)n1,pKb,[1],5.17
Nc1nc(-c2ccc(Cl)c(Cl)c2)c(-c2ccncc2)s1,pKb,[1],7.51
CCCCNc1c(C(=O)OCC)c(C)nc2c1cnn2CC,pKb,[1],5.2
Nc1nc(NCCc2ccccc2)nc(-c2ccccc2CO)n1,pKb,[1],5.43
COc1ccc(CNc2nc(N)nc(-c3ccccc3CO)n2)cc1,pKb,[1],4.35
O=C1N[C@H](c2cccc([N+](=O)[O-])c2)c2c(-c3ccco3)n[nH]c21,Emax,[4]; [25],60.3%
same,EC50,[5],107 nM
same,pKb,[1],4.42
Nc1nc(NCc2cccc(F)c2)nc(-c2ccc(F)cc2N)n1,pKb,[1],3.68
Nc1nc(NCc2ccccc2)nc(-c2ccccc2N)n1,Emax,[4]; [25],50.2%
same,EC50,[5],63.1 nM
same,pKb,[1],5.22
OC1CCC(Nc2nc(-c3ccccc3)nc3[nH]ccc23)CC1 (stereo not drawn),pKb,[1],6.2
Nc1nc(NCc2cccc(F)c2)nc(-c2cccc(F)c2N)n1,pKb,[1],3.88
Nc1nc(NCc2ccccc2)nc(-c2ccc(F)c(F)c2CO)n1,pKb,[1],3.84
Nc1nc(NCc2ccccc2)nc(-c2ccc(CO)cc2)n1,pKb,[1],4.93
CC(=O)c1cccc(-c2nc(N)nc(Nc3ccc(C)cc3)n2)c1,Emax,[4]; [25],67.3%
same,EC50,[5],57.5 nM
same,pKb,[1],6.31
O=C1CN=C(c2ccccc2F)c2cc(Cl)ccc2N1,Activity,[2],inactive
same,Activity,[3],inactive
COc1cc([C@H]2NC(=O)c3[nH]nc(-c4ccco4)c32)ccc1O,Emax,[4]; [25],46.9%
same,EC50,[5],158 nM
same,pKb,[1],5.17
O=C1CN=C(c2ccccc2Cl)c2cc([N+](=O)[O-])ccc2N1,Activity,[2],inactive
same,Activity,[3],inactive
Nc1nc(NCc2ccccc2F)nc(-c2cccc(F)c2N)n1,pKb,[1],4.11
Nc1nc(NCc2cccc(F)c2)nc(-c2ccc(F)c(F)c2CO)n1,pKb,[1],4.01
Nc1nc(NCc2ccccc2F)nc(-c2cc(F)c(F)cc2N)n1,pKb,[1],4.93
O=C(Nc1nc(-c2ccc3c(c2)OCCO3)cs1)c1csnn1,Activity,[7],Active
Nc1nc(NCc2ccccc2F)nc(-c2ccc(F)cc2N)n1,pKb,[1],4.23
Nc1nc(NCCCCc2ccccc2)nc(-c2ccccc2CO)n1,pKb,[1],5.82
Nc1nc(NCCCc2ccccc2)nc(-c2ccccc2CO)n1,pKb,[1],5.75
